Results reported in ChEMBL document CHEMBL4706708, “Improving the solubility of anti-proliferative thieno[2,3-b]quinoline-2-carboxamides” (Bioorg Med Chem, 2021).
Converted amounts (≈) assume the structure as drawn.

What was measured:
MDA-MB-231 [1] = assay: Antiproliferative activity against human MDA-MB-231 cells assessed as cell growth inhibition measured after 3 days by [3H]-thymidine incorporation assay; format: functional, cell-based
Summary of the method: (§1)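 HCT116 and MDA-MB-231 cells from ATCC, seeded at 3000 cells/well, exposed to inhibitor for three days; 0.04 µCi 3H-thymidine added per well 5 h before harvest onto glass fibre filters, incorporation counted by scintillation and expressed relative to untreated controls. Triplicate wells, at least two independent experiments. Single-point screen at 1 µM; IC50 determined from varying concentrations.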

[2] = Thermodynamic solubility of compound in water measured after 15 mins RP-HPLC analysis; format: physicochemical; settings: read-out: Therm_solubility
HCT-116 [3] = assay: Antiproliferative activity against human HCT-116 cells assessed as cell growth at 1 uM measured after 3 days by [3H]-thymidine incorporation assay relative to control; format: functional; settings: HCT-116, 72 h, time 3 day, read-out: Activity; summary of the method: as §1
MDA-MB-231 [4] = assay: Antiproliferative activity against human MDA-MB-231 cells assessed as cell growth at 1 uM measured after 3 days by [3H]-thymidine incorporation assay relative to control; format: functional; settings: MDA-MB-231, 72 h, time 3 day, read-out: Activity; summary of the method: as §1
HCT-116 [5] = assay: Antiproliferative activity against human HCT-116 cells assessed as cell growth inhibition measured after 3 days by [3H]-thymidine incorporation assay; format: functional, cell-based; summary of the method: as §1
[6] = Stability in water measured after 15 mins RP-HPLC analysis; format: physicochemical; settings: buffer, 0.25 h

Compound	IC50 (MDA-MB-231 [1]) [nM]	solubility thermodynamic at 0.25 h [2] [µg/mL]	growth at 1 µM (HCT-116 [3]) [%]	growth at 1 µM (MDA-MB-231 [4]) [%]	IC50 (HCT-116 [5]) [nM]	Stabilty [6]
CC(=O)c1cc2c(N)c(C(=O)Nc3cccc(Cl)c3C)sc2nc1C	636	1.63 (≈ 4.36 µM)	10	13.7	573	
Cc1nc2sc(C(=O)Nc3cccc(Cl)c3C)c(N)c2cc1C(C)O (stereo not drawn)	76	2.41 (≈ 6.41 µM)	2.2	11.7	72	
Nc1c(C(=O)Nc2cccc3ccccc23)sc2nc3c(cc12)CN(Cc1ccccc1)CC3	644	3.97 (≈ 8.55 µM)	4.7	19.3	640	
Cc1c(Cl)cccc1NC(=O)c1sc2nc3c(cc2c1N)CN(C)CC3		0.44 (≈ 1.14 µM)	101	95.3		Unstable
CC(=O)c1cc2c(N)c(C(=O)Nc3cccc4ccccc34)sc2nc1C	633	1.08 (≈ 2.88 µM)	7.8	13.6	591	
Cc1c(Cl)cccc1NC(=O)c1sc2nc3c(cc2c1N)CN(Cc1ccccc1)CC3	150	0.77 (≈ 1.66 µM)	2.3	4	193	
Cc1c(Cl)cccc1NC(=O)c1sc2nc3c(cc2c1N)COCC3		1.15 (≈ 3.08 µM)	78.1	50.9		Unstable
Cc1nc2sc(C(=O)Nc3cccc4ccccc34)c(N)c2cc1C(C)O (stereo not drawn)	81	2.21 (≈ 5.85 µM)	1.7	9.9	171	
CC(=O)c1cc2c(N)c(C(=O)Nc3cccc4c3OCCO4)sc2nc1C		0.26 (≈ 0.678 µM)	72.5	104		Unstable
Cc1cccc(NC(=O)c2sc3nc4c(cc3c2N)CN(Cc2ccccc2)CC4)c1C	162	1.72 (≈ 3.89 µM)	1.5	4	201	
Nc1c(C(=O)Nc2ccnc3ccccc23)sc2nc3c(cc12)CN(Cc1ccccc1)CC3		3.83 (≈ 8.23 µM)	82.8	104		
Cc1ccccc1NC(=O)c1sc2nc(C)c(C(C)O)cc2c1N (stereo not drawn)		29.5 (≈ 86.5 µM)	99.9	97.9		
CC(=O)c1cc2c(N)c(C(=O)Nc3cccc(Cl)c3)sc2nc1C		1.52 (≈ 4.22 µM)	101	102		
COc1ccc(NC(=O)c2sc3nc4c(cc3c2N)COCC4)cc1		3.19 (≈ 8.98 µM)	80.1	83.9		
Nc1c(C(=O)Nc2ccccn2)sc2nc3c(cc12)C(=O)CCC3		0.64 (≈ 1.89 µM)	10.2	27		
Nc1c(C(=O)Nc2cccc3cnccc23)sc2nc3c(cc12)C(=O)CCC3		1.67 (≈ 4.3 µM)	103	107		
CC(=O)c1cc2c(N)c(C(=O)Nc3cccc(Br)c3C)sc2nc1C	219	1.15 (≈ 2.75 µM)	4	11	183	
Nc1c(C(=O)Nc2cccc3ncccc23)sc2nc3c(cc12)CN(Cc1ccccc1)CC3		0.62 (≈ 1.33 µM)	104	91.3		
Cc1c(NC(=O)c2sc3nc4c(cc3c2N)CN(Cc2ccccc2)CC4)cccc1C(F)(F)F	> 1000	1.31 (≈ 2.64 µM)	69.7	61.5	> 1000	
Cc1nc2sc(C(=O)Nc3cccc4ccncc34)c(N)c2cc1C(C)O (stereo not drawn)		10.1 (≈ 26.6 µM)	83.1	94.6		
Cc1ccccc1NC(=O)c1sc2nc3c(cc2c1N)CN(Cc1ccccc1)CC3		0.26 (≈ 0.607 µM)	96.4	109		

Compound	IC50 (MDA-MB-231 [1]) [nM]	solubility thermodynamic at 0.25 h [2] [µg/mL]	growth at 1 µM (HCT-116 [3]) [%]	growth at 1 µM (MDA-MB-231 [4]) [%]	IC50 (HCT-116 [5]) [nM]	Stabilty [6]
Nc1c(C(=O)Nc2ccncc2)sc2nc3c(cc12)C(=O)CCC3		1.54 (≈ 4.55 µM)	110	108		
Cc1nc2sc(C(=O)Nc3ccnc4ccccc34)c(N)c2cc1C(C)O (stereo not drawn)		18.5 (≈ 49 µM)	93.6	107		
Nc1c(C(=O)Nc2cccc3c2OCCO3)sc2nc3c(cc12)C(=O)CCC3		0.12 (≈ 0.303 µM)	18.6	17.8		
Cc1ccccc1NC(=O)c1sc2nc3c(cc2c1N)CN(C)CC3		5.61 (≈ 15.9 µM)	101	95.3		
Cc1nc2sc(C(=O)Nc3ccccn3)c(N)c2cc1C(C)O (stereo not drawn)		5.43 (≈ 16.5 µM)	96.5	93.8		
Nc1c(C(=O)Nc2ccc3c(c2)OCCO3)sc2nc3c(cc12)CN(Cc1ccccc1)CC3		0.7 (≈ 1.48 µM)	83.2	94.9		
COc1cccc(NC(=O)c2sc3nc4c(cc3c2N)CN(Cc2ccccc2)CC4)c1C		1.89 (≈ 4.12 µM)	101	106		
COc1ccc(NC(=O)c2sc3nc4c(cc3c2N)CN(C)CC4)cc1		2.17 (≈ 5.89 µM)	98.9	90.3		
Cc1c(Br)cccc1NC(=O)c1sc2nc3c(cc2c1N)CN(Cc1ccccc1)CC3	122	0.61 (≈ 1.2 µM)	1	3.5	151	
CC(=O)c1cc2c(N)c(C(=O)Nc3cccc4ncccc34)sc2nc1C		1.3 (≈ 3.45 µM)	93	98.7		
Nc1c(C(=O)Nc2cccc3c2OCCO3)sc2nc3c(cc12)CN(Cc1ccccc1)CC3		2.1 (≈ 4.44 µM)	88.2	89.3		
CC(=O)c1cc2c(N)c(C(=O)Nc3cccc4cccnc34)sc2nc1C		3 (≈ 7.97 µM)	97	86.7		
COc1ccc(NC(=O)c2sc3nc4c(cc3c2N)CN(Cc2ccccc2)CC4)cc1		0.197 (≈ 0.443 µM)	87.4	94.1		
COc1cccc(NC(=O)c2sc3nc(C)c(C(C)=O)cc3c2N)c1		1.1 (≈ 3.09 µM)	96.5	96		
Nc1c(C(=O)Nc2ccccc2)sc2nc3c(cc12)CN(C(=O)OCc1ccccc1)CC3		1.93 (≈ 4.21 µM)	3.1	17.5		
Cc1ccccc1NC(=O)c1sc2nc3c(cc2c1N)COCC3		7.52 (≈ 22.2 µM)	101	103		
CC(=O)c1cc2c(N)c(C(=O)Nc3cccc(C)c3C)sc2nc1C	506	0.68 (≈ 1.92 µM)	2.1	8.9	422	
Nc1c(C(=O)Nc2ccccc2)sc2nc3c(cc12)CNCC3		40.5 (≈ 125 µM)	100	89.7		
CC(=O)c1cc2c(N)c(C(=O)Nc3ccccc3C)sc2nc1C		1.49 (≈ 4.39 µM)	110	97.1		
Cc1nc2sc(C(=O)Nc3cccc4cnccc34)c(N)c2cc1C(C)O (stereo not drawn)		7.55 (≈ 19.9 µM)	110	102		
